Results published in ChEMBL document CHEMBL5712901, “DOT1L inhibition blocks multiple myeloma cell proliferation by suppressing IRF4-MYC signaling” (2019).
The source made the active and inactive calls.

Key:
MM1.S [1] = assay: Upregulation of PRDM8 gene in human MM1.S cells at 1 uM for 6 days by; type: functional, cell-based; settings: time 6.0 day
RPMI-8226 [2] = assay: Upregulation of CAPN2 gene in human RPMI-8226 cells at 1 uM for 6 days by; type: functional, cell-based; settings: time 6.0 day
MM1.S [3] = assay: Upregulation of NREP gene in human MM1.S cells at 1 uM for 6 days by; type: functional, cell-based; settings: time 6.0 day
RPMI-8226 [4] = assay: Upregulation of PPP1R1C gene in human RPMI-8226 cells at 1 uM for 6 days by; type: functional, cell-based; settings: time 6.0 day
RPMI-8226 [5] = assay: Upregulation of PRRT2 gene in human RPMI-8226 cells at 1 uM for 6 days by; type: functional, cell-based; settings: time 6.0 day
RPMI-8226 [6] = assay: Upregulation of BATF3 gene in human RPMI-8226 cells at 1 uM for 6 days by; type: functional, cell-based; settings: time 6.0 day
MM1.S [7] = assay: Upregulation of PRRT2 gene in human MM1.S cells at 1 uM for 6 days by; type: functional, cell-based; settings: time 6.0 day
MM1.S [8] = assay: Upregulation of BHLHE22 gene in human MM1.S cells at 1 uM for 6 days by; type: functional, cell-based; settings: time 6.0 day
RPMI-8226 [9] = assay: Upregulation of HLA-DRA gene in human RPMI-8226 cells at 1 uM for 6 days by; type: functional, cell-based; settings: time 6.0 day
RPMI-8226 [10] = assay: Upregulation of ANXA2R gene in human RPMI-8226 cells at 1 uM for 6 days by; type: functional, cell-based; settings: time 6.0 day
MM1.S [11] = assay: Downregulation of H3K79me2 level in human MM1.S cells at 1 uM for 3 days by ChIP-qPCR analysis; type: functional, cell-based; settings: time 3.0 day
Outline: (§1)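 ChIP-qPCR for H3K79me2 at IRF4-MYC signaling genes after 1 μM inhibitor or DMSO for 3 days. Signal normalized to input DNA. An intergenic region 28 kb upstream of KLF2 served as negative control. Mean of 3 replications ± SEM.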

MM1.S [12] = assay: Upregulation of CAPG gene in human MM1.S cells at 1 uM for 6 days by; type: functional, cell-based; settings: time 6.0 day
MM1.S [13] = assay: Upregulation of APH1B gene in human MM1.S cells at 1 uM for 6 days by; type: functional, cell-based; settings: time 6.0 day
MM1.S [14] = assay: Upregulation of PPP1R1C gene in human MM1.S cells at 1 uM for 6 days by; type: functional, cell-based; settings: time 6.0 day
RPMI-8226 [15] = assay: Upregulation of FAM200B gene in human RPMI-8226 cells at 1 uM for 6 days by; type: functional, cell-based; settings: time 6.0 day
Outline: (§2)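 Human myeloma lines RPMI-8226 and MM.1S exposed to 1 μM DOT1L inhibitor, or DMSO, for 6 days. Whole-genome expression profiled on gene expression microarray.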

RPMI-8226 [16] = assay: Upregulation of ZG16B gene in human RPMI-8226 cells at 1 uM for 6 days by; type: functional, cell-based; settings: time 6.0 day
U-266 = assay: Upregulation of DOT1L in human U-266 cells by qRT-PCR analysis; type: functional, cell-based
Outline: (§3)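 Basal DOT1L transcript in untreated myeloma cell lines measured by qRT-PCR, normalized to ACTB; mean of 3 replicates with SEM.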

RPMI-8226 [17] = assay: Upregulation of HOXB6 gene in human RPMI-8226 cells at 1 uM for 6 days by; type: functional, cell-based; settings: time 6.0 day
MM1.S [18] = assay: Upregulation of ZNF862 gene in human MM1.S cells at 1 uM for 6 days by; type: functional, cell-based; settings: time 6.0 day
RPMI-8226 [19] = assay: Upregulation of ZNF75D gene in human RPMI-8226 cells at 1 uM for 6 days by; type: functional, cell-based; settings: time 6.0 day
MM1.S [20] = assay: Upregulation of CXCL10 gene in human MM1.S cells at 1 uM for 6 days by; type: functional, cell-based; settings: time 6.0 day; outline: as §2
MM1.S [21] = assay: Upregulation of FBXO2 gene in human MM1.S cells at 1 uM for 6 days by; type: functional, cell-based; settings: time 6.0 day; outline: as §2
RPMI-8226 [22] = assay: Upregulation of NOG gene in human RPMI-8226 cells at 1 uM for 6 days by; type: functional, cell-based; settings: time 6.0 day
RPMI-8226 [23] = assay: Upregulation of HLA-DRB5 gene in human RPMI-8226 cells at 1 uM for 6 days by; type: functional, cell-based; settings: time 6.0 day
MM1.S [24] = assay: Upregulation of RAPGEF2 gene in human MM1.S cells at 1 uM for 6 days by; type: functional, cell-based; settings: time 6.0 day
MM1.S [25] = assay: Upregulation of GLYATL1 gene in human MM1.S cells at 1 uM for 6 days by; type: functional, cell-based; settings: time 6.0 day; outline: as §2
RPMI-8226 [26] = assay: Upregulation of TP53TG3 gene in human RPMI-8226 cells at 1 uM for 6 days by; type: functional, cell-based; settings: time 6.0 day
MM1.S [27] = assay: Upregulation of CCDC96 gene in human MM1.S cells at 1 uM for 6 days by; type: functional, cell-based; settings: time 6.0 day
RPMI-8226 [28] = assay: Upregulation of ACOT11 gene in human RPMI-8226 cells at 1 uM for 6 days by; type: functional, cell-based; settings: time 6.0 day
RPMI-8226 [29] = assay: Upregulation of IFITM3 gene in human RPMI-8226 cells at 1 uM for 6 days by; type: functional, cell-based; settings: time 6.0 day
MM1.S [30] = assay: Upregulation of DOT1L in human MM1.S cells by qRT-PCR analysis; type: functional, cell-based; outline: as §3
MM1.S [31] = assay: Upregulation of IQCE gene in human MM1.S cells at 1 uM for 6 days by; type: functional, cell-based; settings: time 6.0 day
MM1.S [32] = assay: Upregulation of MMP9 gene in human MM1.S cells at 1 uM for 6 days by; type: functional, cell-based; settings: time 6.0 day
RPMI-8226 [33] = assay: Upregulation of GLYATL1 gene in human RPMI-8226 cells at 1 uM for 6 days by; type: functional, cell-based; settings: time 6.0 day; outline: as §2
MM1.S [34] = assay: Upregulation of SLC9A9 gene in human MM1.S cells at 1 uM for 6 days by; type: functional, cell-based; settings: time 6.0 day
RPMI-8226 [35] = assay: Upregulation of AGPAT9 gene in human RPMI-8226 cells at 1 uM for 6 days by; type: functional, cell-based; settings: time 6.0 day
MM1.S [36] = assay: Upregulation of FAM200B gene in human MM1.S cells at 1 uM for 6 days by; type: functional, cell-based; settings: time 6.0 day; outline: as §2
RPMI-8226 [37] = assay: Upregulation of CPQ gene in human RPMI-8226 cells at 1 uM for 6 days by; type: functional, cell-based; settings: time 6.0 day; outline: as §2
RPMI-8226 [38] = assay: Downregulation of H3K79me2 level in human RPMI-8226 cells at 1 uM for 3 days by ChIP-qPCR analysis; type: functional, cell-based; settings: time 3.0 day; outline: as §1
MM1.S [39] = assay: Upregulation of HLA-DQB1 gene in human MM1.S cells at 1 uM for 6 days by; type: functional, cell-based; settings: time 6.0 day
MM1.S [40] = assay: Upregulation of AMY1C gene in human MM1.S cells at 1 uM for 6 days by; type: functional, cell-based; settings: time 6.0 day
MM1.S [41] = assay: Upregulation of IFN in human MM1.S cells assessed as increase in IFIT1 gene at 1 uM for 6 days by qRT-PCR analysis; type: functional, cell-based; settings: time 6.0 day
RPMI-8226 [42] = assay: Upregulation of IFN in human RPMI-8226 cells assessed as increase in IFITM1 gene at 1 uM for 6 days by qRT-PCR analysis; type: functional, cell-based; settings: time 6.0 day
RPMI-8226 [43] = assay: Effect on human RPMI-8226 cells assessed as change in KLF2 mRNA level at 1 uM for 3 days by ChIP-qPCR analysis; type: functional, cell-based; settings: time 3.0 day; outline: as §1
MM1.S [44] = assay: Induction of apoptosis in human MM1.S cells assessed as late apoptotic cells at 1 uM for 6 days by annexin-V based propidium iodide staining based flow cytometric analysis (reference value: 13.4%); type: functional; settings: time 6 day
MM1.S [45] = assay: Induction of cell cycle arrest in human MM1.S cells assessed as decrease in accumulation of cells at S phase at 1 uM for 6 days; type: functional, cell-based; settings: time 6.0 day
Outline: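 Flow cytometric cell cycle analysis of RPMI-8226 and MM.1S cells treated with 1 μM DOT1L inhibitor or DMSO for 6 days. Sub-G1, G0-G1 and S phase populations scored. Summary is from 3 replications, mean ± SEM.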

Measured: Activity

CC(C)N(CCCNC(=O)Nc1ccc(C(C)(C)C)cc1)C[C@H]1O[C@@H](n2cc(Br)c3c(N)ncnc32)[C@H](O)[C@@H]1O
active: MM1.S [1] | RPMI-8226 [2] | MM1.S [3] | RPMI-8226 [4] | RPMI-8226 [5] | RPMI-8226 [6] | MM1.S [7] | MM1.S [8] | RPMI-8226 [9] | RPMI-8226 [10] | MM1.S [11] | MM1.S [12] | MM1.S [13] | MM1.S [14] | RPMI-8226 [15] | RPMI-8226 [16] | U-266 | RPMI-8226 [17] | MM1.S [18] | RPMI-8226 [19] | MM1.S [20] | MM1.S [21] | RPMI-8226 [22] | RPMI-8226 [23] | MM1.S [24] | MM1.S [25] | RPMI-8226 [26] | MM1.S [27] | RPMI-8226 [28] | RPMI-8226 [29] | MM1.S [30] | MM1.S [31] | MM1.S [32] | RPMI-8226 [33] | MM1.S [34] | RPMI-8226 [35] | MM1.S [36] | RPMI-8226 [37] | RPMI-8226 [38] | MM1.S [39] | MM1.S [40]

CC(C)N(C[C@H]1O[C@@H](n2cnc3c(N)ncnc32)[C@H](O)[C@@H]1O)[C@H]1C[C@@H](CCc2nc3cc(C(C)(C)C)ccc3[nH]2)C1 [PINOMETOSTAT]
active: MM1.S [41] | RPMI-8226 [42] | RPMI-8226 [43] | MM1.S [45]
27.8%: MM1.S [44]
